# Assay results published in ChEMBL document CHEMBL1129622, “Synthesis of non-nucleoside analogs of toyocamycin, sangivamycin, and thiosangivamycin: the effect of certain 4- and 4,6-substituents on the antiviral activity of pyrrolo[2,3-d]pyrimidines” (J Med Chem, 1996).
# How the values were obtained:
# Human betaherpesvirus 5 [1] = experiment: Antiviral activity against human cytomegalovirus by plaque reduction assay; type: functional, organism-based
# Procedure, shortened: (§1)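 Plaque reduction in HFF monolayers (MEM(E), 10% FBS) infected with a 0.2 mL inoculum of ca. 100 PFU HCMV Towne strain. Compounds were dissolved in the overlay medium. IC50 from linear regression of percent inhibition against log concentration, average of two or more experiments. Ganciclovir positive control.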
# Human betaherpesvirus 5 [2] = experiment: Antiviral activity against human cytomegalovirus (HCMV) in plaque reduction assay; type: functional, organism-based; procedure, shortened: as §1
# Human alphaherpesvirus 1 [3] = experiment: Antiviral activity against herpes simplex virus type 1 using ELISA; type: functional, organism-based
# HFF = experiment: Cytotoxicity produced in human foreskin fibroblasts (HFF) cells estimated by visual scoring of cells unaffected by virus infection.; type: ADME, cell-based
# Procedure, shortened: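 Uninfected HFF cells in the HCMV plaque-reduction plates were examined at 35-fold magnification on the day of plaque staining. Drug-induced cytopathology was scored 0–4. IC50 from regression of percent inhibition against log concentration, average of two or more experiments.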
# KB = experiment: Cytotoxicity (growth inhibition) against human epidermoid oral carcinoma KB cell line.; type: functional, cell-based
# Procedure, shortened: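 KB cells grown in MEM(H) with 10% calf serum. Cytotoxicity measured by a staining method. IC50 from linear regression of percent inhibition against log drug concentration, average of two or more experiments.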
# Human alphaherpesvirus 1 [4] = experiment: Antiviral activity against herpes simplex virus using ELISA; type: functional, organism-based
# Human betaherpesvirus 5 [5] = experiment: Antiviral activity against human cytomegalo virus using ELISA; type: functional, organism-based
# Procedure, shortened: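 HCMV (Towne strain, plaque-purified isolate P0) measured by enzyme immunoassay in MRC-5 human embryonic lung cells grown in MEM(E) with 10% FBS. IC50 from linear regression of percent inhibition against log concentration, averaged over two or more experiments. Ganciclovir positive control.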
# [6] = Half life was determined; type: ADME
# Human alphaherpesvirus 1 [7] = experiment: Inhibitory concentration against HSV-1; type: functional, organism-based
Compound,IC50 (Human betaherpesvirus 5 [1]) [µM],IC50 (HFF) [µM],IC50 (KB) [µM],also measured
CCOCn1cc(C(=N)S)c2c(OC)ncnc21,> 100,–,–,–
CCNc1ncnc2c1c(C(=N)S)cn2COCC,> 100,–,–,–
CCCn1c(N)c(C#N)c2c(N)ncnc21,–,100,15,IC50 (Human betaherpesvirus 5 [2]): 0.5 µM; IC50 (Human alphaherpesvirus 1 [3]): 2.5 µM
COCCOCn1cc(C#N)c2c(N)ncnc21,–,> 100,> 100,IC50 (Human alphaherpesvirus 1 [4]): > 100 µM
C=CCn1c(N)c(C#N)c2c(N)ncnc21,–,100,> 100,IC50 (Human betaherpesvirus 5 [2]): 1.9 µM; IC50 (Human alphaherpesvirus 1 [3]): 40 µM
CCOCn1cc(C#N)c2c(N(C)C)ncnc21,> 100,–,–,–
CCOCn1c(N)c(C(N)=O)c2c(N)ncnc21,> 100,> 100,> 100,IC50 (Human betaherpesvirus 5 [5]): > 100 µM
CCOCn1cc(C(=N)S)c2c(N)ncnc21,–,> 32,60,–
COCCOCn1cc(C(=N)S)c2c(S)ncnc21,> 100,–,–,–
CCNc1ncnc2c1c(C#N)cn2COCCOC,> 100,–,–,–
CCOCn1cc(C#N)c2c(OC)ncnc21,> 100,–,–,–
CCOCn1cc(C#N)c2c(OCC)ncnc21,> 100,–,–,–
COCCOCn1cc(C#N)c2c(OC)ncnc21,> 100,–,–,–
CCOCn1cc(C(=N)S)c2c(OCC)ncnc21,> 100,–,–,–
COCCOCn1cc(C(=N)S)c2c(OC)ncnc21,> 100,–,–,–
Cc1ccc(Cn2c(N)c(C#N)c3c(N)ncnc32)cc1,–,32,> 100,IC50 (Human betaherpesvirus 5 [2]): 0.3 µM; IC50 (Human alphaherpesvirus 1 [3]): 60 µM
COCCOCn1cc(C(=N)S)c2c(N(C)C)ncnc21,> 100,–,–,T1/2 [6]: 150 h
CCOc1ncnc2c1c(C#N)cn2COCCOC,> 100,–,–,–
CCOCn1cc(C#N)c2c(S)ncnc21,> 100,–,–,–
COCCOCn1cc(C(N)=S)c2c(N)ncnc21,1.3,> 100,–,–
COCCOCn1cc(C(=N)S)c2c(O)ncnc21,> 100,–,–,–

Compound,IC50 (Human betaherpesvirus 5 [1]) [µM],IC50 (HFF) [µM],IC50 (KB) [µM],also measured
COCCOCn1cc(C#N)c2c(O)ncnc21,> 100,–,–,–
Cc1cccc(Cn2c(N)c(C#N)c3c(N)ncnc32)c1,–,100,> 100,IC50 (Human betaherpesvirus 5 [2]): 32 µM; IC50 (Human alphaherpesvirus 1 [3]): > 100 µM
CCOCn1cc(C(=N)S)c2c(NC)ncnc21,20,–,–,–
COCCOCn1cc(C#N)c2c(N(C)C)ncnc21,> 100,–,–,–
COCCOCn1cc(C#N)c2cncnc21,> 100,–,–,–
CCOCn1cc(C(=N)S)c2cncnc21,> 100,–,–,–
CCOCn1cc(C#N)c2cncnc21,> 100,–,–,–
COCCOCn1cc(C(=N)S)c2cncnc21,> 100,–,–,–
N#Cc1c(N)n(Cc2ccccc2)c2ncnc(N)c12,–,100,34,IC50 (Human betaherpesvirus 5 [2]): 3.3 µM; IC50 (Human alphaherpesvirus 1 [3]): 10 µM
COCCOCn1c(N)c(C(N)=O)c2c(N)ncnc21,> 100,> 100,> 100,IC50 (Human betaherpesvirus 5 [5]): > 100 µM
CCNc1ncnc2c1c(C(=N)S)cn2COCCOC,> 100,–,–,–
CCOCn1cc(C(=N)S)c2c(O)ncnc21,> 100,–,–,–
CNc1ncnc2c1c(C(=N)S)cn2COCCOC,20,–,–,IC50 (Human alphaherpesvirus 1 [7]): 30 µM
COCCOCn1cc(C#N)c2c(Cl)ncnc21,> 100,–,–,–
CNc1ncnc2c1c(C#N)cn2COCCOC,> 100,–,–,–
CCNc1ncnc2c1c(C#N)cn2COCC,> 100,–,–,–
COc1ccc(Cn2c(N)c(C#N)c3c(N)ncnc32)cc1,–,100,50,IC50 (Human betaherpesvirus 5 [2]): 9 µM; IC50 (Human alphaherpesvirus 1 [3]): 10 µM
COCCOCn1cc(C#N)c2c(S)ncnc21,> 100,–,–,–
CCOCn1cc(C(=N)S)c2c(N(C)C)ncnc21,> 100,–,–,–
Nc1nc2c(ncn2COCCO)c(=O)[nH]1 [ACYCLOVIR],> 100,> 100,> 100,–
Nc1nc2c(ncn2COC(CO)CO)c(=O)[nH]1 [GANCICLOVIR],–,> 100,> 320,IC50 (Human betaherpesvirus 5 [5]): 2.2 µM

# The next lines start with results.
IC50 (Human betaherpesvirus 5 [1]) [µM],Compound,IC50 (HFF) [µM],IC50 (KB) [µM],also measured
> 100,COCCOCn1c(N(C)C)c(C#N)c2c(N)ncnc21,> 100,> 100,IC50 (Human alphaherpesvirus 1 [4]): > 100 µM
5,COCCOCn1c(N)c(C(N)=S)c2c(N)ncnc21,> 100,> 320,IC50 (Human betaherpesvirus 5 [5]): 20 µM; IC50 (Human alphaherpesvirus 1 [4]): 100 µM
> 100,COCCOCn1c(Br)c(C#N)c2c(N)ncnc21,> 100,> 100,–
> 100,CCOCn1c(Br)c(C#N)c2c(N)ncnc21,> 100,> 100,–
7.2,CCOCn1c(N)c(C#N)c2c(N)ncnc21,> 100,138,IC50 (Human betaherpesvirus 5 [5]): 12 µM; IC50 (Human alphaherpesvirus 1 [4]): 68 µM
> 100,CCOCn1cc(C#N)c2c(Cl)ncnc21,–,–,–
2.8,N#Cc1c(N)n(COCc2ccccc2)c2ncnc(N)c12,> 100,118,IC50 (Human betaherpesvirus 5 [5]): 9 µM; IC50 (Human alphaherpesvirus 1 [4]): 12.5 µM
16,NC(=S)c1c(N)n(COCc2ccccc2)c2ncnc(N)c12,> 100,225,IC50 (Human betaherpesvirus 5 [5]): 19 µM; IC50 (Human alphaherpesvirus 1 [4]): 60 µM
> 100,CCOCn1cc(C#N)c2c(NC)ncnc21,–,–,–
> 100,NC(=O)c1c(N)n(COCc2ccccc2)c2ncnc(N)c12,> 100,> 100,IC50 (Human betaherpesvirus 5 [5]): > 100 µM
> 100,N#Cc1c(Br)n(COCc2ccccc2)c2ncnc(N)c12,> 100,> 100,–
16,CCOCn1c(N)c(C(=N)S)c2c(N)ncnc21,> 100,> 320,IC50 (Human betaherpesvirus 5 [5]): 45 µM; IC50 (Human alphaherpesvirus 1 [4]): 100 µM
> 100,CNc1c(C#N)c2c(N)ncnc2n1COCCOC,> 100,> 100,IC50 (Human alphaherpesvirus 1 [4]): > 100 µM
> 100,CCOCn1cc(C#N)c2c(N)ncnc21,> 100,> 100,–
> 100,CCOCn1cc(C#N)c2c(O)ncnc21,–,–,–
8.2,COCCOCn1c(N)c(C#N)c2c(N)ncnc21,> 100,210,IC50 (Human betaherpesvirus 5 [5]): 9 µM; IC50 (Human alphaherpesvirus 1 [4]): > 100 µM
